In publication PMC8561236 (Cell Reports Medicine, 2021):

Assays:
[1] = Pharmacokinetic study in rats; format: in vivo, Lewis rats; conditions: rat, EC2319 subcutaneous 500 nmol/kg; analyte = label
[2] = Pharmacokinetic study in dogs; format: in vivo, beagle dogs; conditions: dog
FRβ = conditions: cited from earlier work
[3] = test system: Ly6Chigh monocytes in EAU mice; assay: Experimental autoimmune uveitis; set-up: species or system B10.RIII mice; conditions: mouse, in vivo, 200 mg/kg
RAW264.7 cells = conditions: same experimental condition; cited from earlier work
[4] = test system: CD172+ CD43− monocytes in anti-GBM rats; assay: Anti-GBM induced glomerulonephritis, blood monocyte analysis; format: in vivo, Wistar Kyoto rats; conditions: oral, 4.56 μmol/kg on day 0 or 575 nmol/kg on days 0 and 3, day 6 whole blood
Method in brief: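 Male WKY rats on folate-deficient diet for 10 days, then IV anti-GBM serum (25 μL/100 g); diet continued. Dosing at 8 h (day 0) and day 3, ± 300-fold molar excess FA competitor; n = 3. Blood in 5 mM K2EDTA, analysed next day: RBC lysis of 100 μL blood, flow staining. CD172+CD43− monocytes expressed as percentage of total leukocytes.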

## Nc1nc(N)c2nc(CNc3ccc(C(=O)N[C@@H](CCC(=O)O)C(=O)O)cc3)cnc2n1 [AMT, Aminopterin]
[1]
  AUClast (% Total): 9.17%
[2]
  difference in AUClast between EC2319-derived AMT and the AMT adduct: 3- to 7 fold
[2]; both dosing routes (intravenous 1 mg/kg, subcutaneous 2.43 mg/kg), analyte = label
  share of total AUClast: 1.37%–2.99%
FRβ
  binding affinity toward FRβ: negligible

## CNC(=O)c1cc(Oc2ccc3nc(N[C@@H]4CCCC[C@H]4O)sc3c2)ccn1 [BLZ945]
[3]
  effect on classical (R1, Ly6Chigh CD43+) monocytes: reduced significantly to background levels

## Nc1nc(=O)c2nc(CNc3ccc(C(=O)N[C@@H](CCC(=O)O)C(=O)O)cc3)cnc2[nH]1 [FA, Folic acid]
RAW264.7 cells
  biological effect of FA alone: did not show an immediate biological effect

## CN(Cc1cnc2nc(N)nc(N)c2n1)c1ccc(C(=O)N[C@@H](CCC(=O)O)C(=O)O)cc1 [MTX, Methotrexate]
[4]
  effect on CD172+ CD43− monocytes: ineffective
